Measured values taken from ChEMBL document CHEMBL3044834, “Novel protoporphyrinogen oxidase inhibitors: 3H-pyrazolo[3,4-d][1,2,3]triazin-4-one derivatives” (J Agric Food Chem, 2008).

system: Amaranthus retroflexus; assay: Herbicidal activity against Amaranthus retroflexus assessed as inhibition of fresh weed plant weight at 187.5 g/ha using pre-emergence treatment protocol; assay type: functional

SMILES | inhibition at 187.5 g/ha
C=CCN1C(=O)COc2cc(F)c(-n3nnc4nn(CC=C)cc4c3=O)cc21 | 100%

system: Echinochloa crus-galli; assay: Herbicidal activity against Echinochloa crus-galli (barnyard grass) assessed as inhibition of fresh weed plant weight at 750 g/ha using post-emergence treatment protocol; assay type: functional
Summary of the method: (§1)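 Test compounds made up as emulsions by dissolving in 100 µL N,N-dimethylformamide, then adding a little Tween 20 and water. For post-emergence, weed seedlings at one leaf and one stem were sprayed at the same rates as the pre-emergence test. Fresh weight was recorded 15 days after treatment and expressed as percent inhibition versus controls. All treatments were run in triplicate.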

SMILES | inhibition at 750 g/ha
C=CCN1C(=O)COc2cc(F)c(-n3nnc4nn(CC=C)cc4c3=O)cc21 | 18.1%

system: Echinochloa crus-galli; assay: Herbicidal activity against Echinochloa crus-galli (barnyard grass) assessed as inhibition of fresh weed plant weight at 187.5 g/ha using pre-emergence treatment protocol; assay type: functional; summary of the method: as §1

SMILES | inhibition at 187.5 g/ha
C=CCN1C(=O)COc2cc(F)c(-n3nnc4nn(CC=C)cc4c3=O)cc21 | 18.2%

system: Brassica rapa subsp. oleifera; assay: Herbicidal activity against Brassica rapa subsp. oleifera assessed as inhibition of fresh weed plant weight at 375 g/ha using pre-emergence treatment protocol; assay type: functional

SMILES | inhibition at 375 g/ha
C=CCN1C(=O)COc2cc(F)c(-n3nnc4nn(CC=C)cc4c3=O)cc21 | 100%

system: Brassica rapa subsp. oleifera; assay: Herbicidal activity against Brassica rapa subsp. oleifera assessed as inhibition of fresh weed plant weight at 750 g/ha using post-emergence treatment protocol; assay type: functional; summary of the method: as §1

SMILES | inhibition at 750 g/ha
C=CCN1C(=O)COc2cc(F)c(-n3nnc4nn(CC=C)cc4c3=O)cc21 | 88.5%

system: Amaranthus retroflexus; assay: Herbicidal activity against Amaranthus retroflexus assessed as inhibition of fresh weed plant weight at 1500 g/ha using pre-emergence treatment protocol; assay type: functional

SMILES | inhibition at 1500 g/ha
C=CCN1C(=O)COc2cc(F)c(-n3nnc4nn(CC=C)cc4c3=O)cc21 | 100%

system: Digitaria sanguinalis; assay: Herbicidal activity against Digitaria sanguinalis (hairy crabgrass) assessed as inhibition of fresh weed plant weight at 1500 g/ha using post-emergence treatment protocol; assay type: functional; summary of the method: as §1

SMILES | inhibition at 1500 g/ha
C=CCN1C(=O)COc2cc(F)c(-n3nnc4nn(CC=C)cc4c3=O)cc21 | 0%

system: Amaranthus retroflexus; assay: Herbicidal activity against Amaranthus retroflexus assessed as inhibition of fresh weed plant weight at 93.75 g/ha using post-emergence treatment protocol; assay type: functional; summary of the method: as §1

SMILES | inhibition at 93.75 g/ha
C=CCN1C(=O)COc2cc(F)c(-n3nnc4nn(CC=C)cc4c3=O)cc21 | 28.9%

system: Digitaria sanguinalis; assay: Herbicidal activity against Digitaria sanguinalis (hairy crabgrass) assessed as inhibition of fresh weed plant weight at 375 g/ha using pre-emergence treatment protocol; assay type: functional

SMILES | inhibition at 375 g/ha
C=CCN1C(=O)COc2cc(F)c(-n3nnc4nn(CC=C)cc4c3=O)cc21 | 40.8%

system: Echinochloa crus-galli; assay: Herbicidal activity against Echinochloa crus-galli (barnyard grass) assessed as inhibition of fresh weed plant weight at 93.75 g/ha using post-emergence treatment protocol; assay type: functional; summary of the method: as §1

SMILES | inhibition at 93.75 g/ha
C=CCN1C(=O)COc2cc(F)c(-n3nnc4nn(CC=C)cc4c3=O)cc21 | 0%

system: Brassica rapa subsp. oleifera; assay: Herbicidal activity against Brassica rapa subsp. oleifera assessed as inhibition of fresh weed plant weight at 93.75 g/ha using pre-emergence treatment protocol; assay type: functional

SMILES | inhibition at 93.75 g/ha
C=CCN1C(=O)COc2cc(F)c(-n3nnc4nn(CC=C)cc4c3=O)cc21 | 51.2%

system: Brassica rapa subsp. oleifera; assay: Herbicidal activity against Brassica rapa subsp. oleifera assessed as inhibition of fresh weed plant weight at 187.5 g/ha using post-emergence treatment protocol; assay type: functional; summary of the method: as §1

SMILES | inhibition at 187.5 g/ha
C=CCN1C(=O)COc2cc(F)c(-n3nnc4nn(CC=C)cc4c3=O)cc21 | 12.3%

system: Brassica rapa subsp. oleifera; assay: Herbicidal activity against Brassica rapa subsp. oleifera assessed as inhibition of fresh weed plant weight at 187.5 g/ha using pre-emergence treatment protocol; assay type: functional

SMILES | inhibition at 187.5 g/ha
C=CCN1C(=O)COc2cc(F)c(-n3nnc4nn(CC=C)cc4c3=O)cc21 | 95.9%

system: Amaranthus retroflexus; assay: Herbicidal activity against Amaranthus retroflexus assessed as inhibition of fresh weed plant weight at 750 g/ha using post-emergence treatment protocol; assay type: functional; summary of the method: as §1

SMILES | inhibition at 750 g/ha
C=CCN1C(=O)COc2cc(F)c(-n3nnc4nn(CC=C)cc4c3=O)cc21 | 100%

system: Brassica rapa subsp. oleifera; assay: Herbicidal activity against Brassica rapa subsp. oleifera assessed as inhibition of fresh weed plant weight at 375 g/ha using post-emergence treatment protocol; assay type: functional; summary of the method: as §1

SMILES | inhibition at 375 g/ha
C=CCN1C(=O)COc2cc(F)c(-n3nnc4nn(CC=C)cc4c3=O)cc21 | 60.8%

system: Amaranthus retroflexus; assay: Herbicidal activity against Amaranthus retroflexus assessed as inhibition of fresh weed plant weight at 187.5 g/ha using post-emergence treatment protocol; assay type: functional; summary of the method: as §1

SMILES | inhibition at 187.5 g/ha
C=CCN1C(=O)COc2cc(F)c(-n3nnc4nn(CC=C)cc4c3=O)cc21 | 45.5%

system: Echinochloa crus-galli; assay: Herbicidal activity against Echinochloa crus-galli (barnyard grass) assessed as inhibition of fresh weed plant weight at 93.75 g/ha using pre-emergence treatment protocol; assay type: functional

SMILES | inhibition at 93.75 g/ha
C=CCN1C(=O)COc2cc(F)c(-n3nnc4nn(CC=C)cc4c3=O)cc21 | 8.2%

system: Brassica rapa subsp. oleifera; assay: Herbicidal activity against Brassica rapa subsp. oleifera assessed as inhibition of fresh weed plant weight at 1500 g/ha using pre-emergence treatment protocol; assay type: functional

SMILES | inhibition at 1500 g/ha
C=CCN1C(=O)COc2cc(F)c(-n3nnc4nn(CC=C)cc4c3=O)cc21 | 100%

system: Echinochloa crus-galli; assay: Herbicidal activity against Echinochloa crus-galli (barnyard grass) assessed as inhibition of fresh weed plant weight at 187.5 g/ha using post-emergence treatment protocol; assay type: functional; summary of the method: as §1

SMILES | inhibition at 187.5 g/ha
C=CCN1C(=O)COc2cc(F)c(-n3nnc4nn(CC=C)cc4c3=O)cc21 | 2.8%

system: Digitaria sanguinalis; assay: Herbicidal activity against Digitaria sanguinalis (hairy crabgrass) assessed as inhibition of fresh weed plant weight at 93.75 g/ha using pre-emergence treatment protocol; assay type: functional

SMILES | inhibition at 93.75 g/ha
C=CCN1C(=O)COc2cc(F)c(-n3nnc4nn(CC=C)cc4c3=O)cc21 | 6.1%

system: Brassica rapa subsp. oleifera; assay: Herbicidal activity against Brassica rapa subsp. oleifera assessed as inhibition of fresh weed plant weight at 93.75 g/ha using post-emergence treatment protocol; assay type: functional; summary of the method: as §1

SMILES | inhibition at 93.75 g/ha
C=CCN1C(=O)COc2cc(F)c(-n3nnc4nn(CC=C)cc4c3=O)cc21 | 10.2%

system: Echinochloa crus-galli; assay: Herbicidal activity against Echinochloa crus-galli (barnyard grass) assessed as inhibition of fresh weed plant weight at 750 g/ha using pre-emergence treatment protocol; assay type: functional

SMILES | inhibition at 750 g/ha
C=CCN1C(=O)COc2cc(F)c(-n3nnc4nn(CC=C)cc4c3=O)cc21 | 89.7%

system: Amaranthus retroflexus; assay: Herbicidal activity against Amaranthus retroflexus assessed as inhibition of fresh weed plant weight at 375 g/ha using post-emergence treatment protocol; assay type: functional; summary of the method: as §1

SMILES | inhibition at 375 g/ha
C=CCN1C(=O)COc2cc(F)c(-n3nnc4nn(CC=C)cc4c3=O)cc21 | 83.5%

system: Echinochloa crus-galli; assay: Herbicidal activity against Echinochloa crus-galli (barnyard grass) assessed as inhibition of fresh weed plant weight at 375 g/ha using pre-emergence treatment protocol; assay type: functional; summary of the method: as §1

SMILES | inhibition at 375 g/ha
C=CCN1C(=O)COc2cc(F)c(-n3nnc4nn(CC=C)cc4c3=O)cc21 | 27.9%

system: Amaranthus retroflexus; assay: Herbicidal activity against Amaranthus retroflexus assessed as inhibition of fresh weed plant weight at 1500 g/ha using post-emergence treatment protocol; assay type: functional; summary of the method: as §1

SMILES | inhibition at 1500 g/ha
C=CCN1C(=O)COc2cc(F)c(-n3nnc4nn(CC=C)cc4c3=O)cc21 | 100%

system: Amaranthus retroflexus; assay: Herbicidal activity against Amaranthus retroflexus assessed as inhibition of fresh weed plant weight at 93.75 g/ha using pre-emergence treatment protocol; assay type: functional

SMILES | inhibition at 93.75 g/ha
C=CCN1C(=O)COc2cc(F)c(-n3nnc4nn(CC=C)cc4c3=O)cc21 | 100%

system: Digitaria sanguinalis; assay: Herbicidal activity against Digitaria sanguinalis (hairy crabgrass) assessed as inhibition of fresh weed plant weight at 1500 g/ha using pre-emergence treatment protocol; assay type: functional

SMILES | inhibition at 1500 g/ha
C=CCN1C(=O)COc2cc(F)c(-n3nnc4nn(CC=C)cc4c3=O)cc21 | 90%

system: Digitaria sanguinalis; assay: Herbicidal activity against Digitaria sanguinalis (hairy crabgrass) assessed as inhibition of fresh weed plant weight at 375 g/ha using post-emergence treatment protocol; assay type: functional; summary of the method: as §1

SMILES | inhibition at 375 g/ha
C=CCN1C(=O)COc2cc(F)c(-n3nnc4nn(CC=C)cc4c3=O)cc21 | 0%

system: Digitaria sanguinalis; assay: Herbicidal activity against Digitaria sanguinalis (hairy crabgrass) assessed as inhibition of fresh weed plant weight at 93.75 g/ha using post-emergence treatment protocol; assay type: functional; summary of the method: as §1

SMILES | inhibition at 93.75 g/ha
C=CCN1C(=O)COc2cc(F)c(-n3nnc4nn(CC=C)cc4c3=O)cc21 | 0%

system: Amaranthus retroflexus; assay: Herbicidal activity against Amaranthus retroflexus assessed as inhibition of fresh weed plant weight at 375 g/ha using pre-emergence treatment protocol; assay type: functional

SMILES | inhibition at 375 g/ha
C=CCN1C(=O)COc2cc(F)c(-n3nnc4nn(CC=C)cc4c3=O)cc21 | 100%

system: Brassica rapa subsp. oleifera; assay: Herbicidal activity against Brassica rapa subsp. oleifera assessed as inhibition of fresh weed plant weight at 1500 g/ha using post-emergence treatment protocol; assay type: functional; summary of the method: as §1

SMILES | inhibition at 1500 g/ha
C=CCN1C(=O)COc2cc(F)c(-n3nnc4nn(CC=C)cc4c3=O)cc21 | 95.6%

system: Brassica rapa subsp. oleifera; assay: Herbicidal activity against Brassica rapa subsp. oleifera assessed as inhibition of fresh weed plant weight at 750 g/ha using pre-emergence treatment protocol; assay type: functional

SMILES | inhibition at 750 g/ha
C=CCN1C(=O)COc2cc(F)c(-n3nnc4nn(CC=C)cc4c3=O)cc21 | 100%

system: Echinochloa crus-galli; assay: Herbicidal activity against Echinochloa crus-galli (barnyard grass) assessed as inhibition of fresh weed plant weight at 1500 g/ha using post-emergence treatment protocol; assay type: functional; summary of the method: as §1

SMILES | inhibition at 1500 g/ha
C=CCN1C(=O)COc2cc(F)c(-n3nnc4nn(CC=C)cc4c3=O)cc21 | 30.8%

system: Digitaria sanguinalis; assay: Herbicidal activity against Digitaria sanguinalis (hairy crabgrass) assessed as inhibition of fresh weed plant weight at 187.5 g/ha using post-emergence treatment protocol; assay type: functional; summary of the method: as §1

SMILES | inhibition at 187.5 g/ha
C=CCN1C(=O)COc2cc(F)c(-n3nnc4nn(CC=C)cc4c3=O)cc21 | 0%

system: Digitaria sanguinalis; assay: Herbicidal activity against Digitaria sanguinalis (hairy crabgrass) assessed as inhibition of fresh weed plant weight at 187.5 g/ha using pre-emergence treatment protocol; assay type: functional

SMILES | inhibition at 187.5 g/ha
C=CCN1C(=O)COc2cc(F)c(-n3nnc4nn(CC=C)cc4c3=O)cc21 | 16.3%

system: Amaranthus retroflexus; assay: Herbicidal activity against Amaranthus retroflexus assessed as inhibition of fresh weed plant weight at 750 g/ha using pre-emergence treatment protocol; assay type: functional; summary of the method: as §1

SMILES | inhibition at 750 g/ha
C=CCN1C(=O)COc2cc(F)c(-n3nnc4nn(CC=C)cc4c3=O)cc21 | 100%

system: Echinochloa crus-galli; assay: Herbicidal activity against Echinochloa crus-galli (barnyard grass) assessed as inhibition of fresh weed plant weight at 375 g/ha using post-emergence treatment protocol; assay type: functional; summary of the method: as §1

SMILES | inhibition at 375 g/ha
C=CCN1C(=O)COc2cc(F)c(-n3nnc4nn(CC=C)cc4c3=O)cc21 | 17.2%

system: Echinochloa crus-galli; assay: Herbicidal activity against Echinochloa crus-galli (barnyard grass) assessed as inhibition of fresh weed plant weight at 1500 g/ha using pre-emergence treatment protocol; assay type: functional

SMILES | inhibition at 1500 g/ha
C=CCN1C(=O)COc2cc(F)c(-n3nnc4nn(CC=C)cc4c3=O)cc21 | 100%

system: Digitaria sanguinalis; assay: Herbicidal activity against Digitaria sanguinalis (hairy crabgrass) assessed as inhibition of fresh weed plant weight at 750 g/ha using post-emergence treatment protocol; assay type: functional; summary of the method: as §1

SMILES | inhibition at 750 g/ha
C=CCN1C(=O)COc2cc(F)c(-n3nnc4nn(CC=C)cc4c3=O)cc21 | 0%

system: Digitaria sanguinalis; assay: Herbicidal activity against Digitaria sanguinalis (hairy crabgrass) assessed as inhibition of fresh weed plant weight at 750 g/ha using pre-emergence treatment protocol; assay type: functional

SMILES | inhibition at 750 g/ha
C=CCN1C(=O)COc2cc(F)c(-n3nnc4nn(CC=C)cc4c3=O)cc21 | 75.5%
